# Published values of several laboratories.
# Compare with care: the assays were run in different laboratories.
# Cell line: DU-145
# Effect on: cell growth or viability
Structure (SMILES),technique,time,IC50 [µM]
O=C(O)/C=C/c1ccc(C(c2c[nH]c3ccccc23)c2c[nH]c3ccccc23)s1,MTT,48 h,90
COc1cc(OC)cc([C@H]2C[C@@H](C)OC(=O)c3cc4ccccn4c32)c1 (racemic),resazurin,72 h,52.4
COc1cc(C(=O)c2csc(-c3ccccc3)n2)cc(OC)c1OC,SRB,96 h,0.071
COC1=CC(=O)N(C(=O)[C@@H](CCC(Cl)(Cl)Cl)NC(=O)C(C)(C)C)[C@@H]1CCC(Cl)(Cl)Cl,resazurin,72 h,20
C[C@@H]1C[C@H](c2cccc(Cl)c2)c2c(cc3ccccn23)C(=O)O1 (racemic),resazurin,72 h,54.7
Cc1cccc2c(C(c3ccc(/C=C/C(=O)O)s3)c3c[nH]c4c(C)cccc34)c[nH]c12,MTT,48 h,64
COc1cc([C@H]2C[C@@H](C)OC(=O)c3cc4ccccn4c32)cc(OC)c1OC (racemic),resazurin,72 h,36.9
C[C@H]1O[C@@H](n2cc(F)c(=O)[nH]c2=O)[C@H](O)[C@@H]1O,CCK-8,48 h,> 50
Cn1cc(C(c2cccc(/C=C/C(=O)O)c2)c2cn(C)c3ccccc23)c2ccccc21,MTT,48 h,> 100
Cc1ccccc1-c1ccc(Cn2cccc(O)c2=S)cc1,MTS,,13.6
Cc1cc(=O)[nH]c(=O)n1Cc1cn(-c2c3ccccc3nc3ccccc23)nn1,MTT,,26.1
C[C@@H]1C[C@H](c2ccccc2)c2c(cc3ccccn23)C(=O)O1 (racemic),resazurin,72 h,> 100
CC(C)n1cc(C(c2ccc(/C=C/C(=O)O)s2)c2cn(C(C)C)c3ccccc23)c2ccccc21,MTT,48 h,52
CC(C)C[C@H](NC(=O)[C@H](Cc1ccccc1)NC(=O)c1cnccn1)B(O)O,ATP luminescence,,0.017
COc1cccc([C@@H]2C[C@@H](C)OC(=O)c3cc4ccccn4c32)c1 (racemic),resazurin,72 h,> 100
Cn1cc(C(c2ccc(/C=C/C(=O)O)s2)c2cn(C)c3ccccc23)c2ccccc21,MTT,48 h,46
Cc1ccc(S(=O)(=O)OCC(=O)Nc2ccc(C(=O)O)c(O)c2)cc1,,,75
C[C@@H]1C[C@H](c2cccc(F)c2)c2c(cc3ccccn23)C(=O)O1 (racemic),resazurin,72 h,> 100
Cc1ccc2c(c1)c(C(c1ccc(/C=C/C(=O)O)s1)c1cn(C(C)C)c3ccc(C)cc13)cn2C(C)C,MTT,48 h,> 100
C[C@@H]1C[C@H](c2ccc(Br)cc2)c2c(cc3ccccn23)C(=O)O1 (racemic),resazurin,72 h,34.4
O=C(O)C(c1c[nH]c2ccccc12)c1c[nH]c2ccccc12,MTT,48 h,> 100
COc1cc(C2Oc3cc([C@H]4Oc5cc(O)cc(O)c5C(=O)[C@@H]4O)ccc3OC2CO)ccc1O (stereo partly shown),CCK-8,72 h,21.9
